An excerpt weighted towards active compounds, which were near 1.6% of everything screened.
HKDC1 inhibitor – blocks human hexokinase HKDC1 activity | Q2TB90 | recombinant HKDC1, G6PDH/diaphorase resazurin coupled fluorescence | inhibition, % at 20 µM | 340,000 compounds, 0.16% hits | AID 493160;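 active = inhibition above about 35% when tested at 20 µM, limit read from the data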
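Test system: recombinant HKDC1 (HK5) hexokinase enzyme, produced in-house / Doses: 20 µM test compound, 1% DMSO / Timing: 90 min, room temperature / Detection: G6PDH/diaphorase-coupled fluorescence, 1 mM NADP, 100 µM resazurin, 525/613 nm / Control set: DMSO wells with and without enzyme mix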
UCH37 DUB inh – human UCH37 deubiquitinating enzyme inhibition. Q9Y5K5. purified proteasome/UCH37, Ub-AMC cleavage fluorescence. inhibition, % (concentration not given with the values). 330,000 compounds, 0.33% hits. AID 588478;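 active = mean inhibition over replicate wells above about 20%, limit read from the data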
Target sequence (Q9Y5K5 whole entry, looked up): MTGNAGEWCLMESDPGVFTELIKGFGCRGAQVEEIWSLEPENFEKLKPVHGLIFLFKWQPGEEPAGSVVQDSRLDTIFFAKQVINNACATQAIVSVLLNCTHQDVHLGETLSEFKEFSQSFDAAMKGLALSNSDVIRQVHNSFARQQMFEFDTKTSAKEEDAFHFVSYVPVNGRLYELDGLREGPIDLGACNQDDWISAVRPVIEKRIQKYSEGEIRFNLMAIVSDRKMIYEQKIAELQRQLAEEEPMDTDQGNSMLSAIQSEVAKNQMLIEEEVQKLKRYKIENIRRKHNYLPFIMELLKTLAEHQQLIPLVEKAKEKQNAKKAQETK
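Reagent: Ub-AMC substrate; assay system: Proteasome-associated human UCH37 deubiquitinase; controls: no-proteasome and no-compound wells; read-out: % inhibition of Ub-AMC cleavage fluorescence; timing: 30 min preincubation with enzyme, 25 min cleavage at room temperature; signal: AMC fluorescence from Ub-AMC cleavage, excitation 355 nm, emission 460 nm; buffer or medium: Tris-HCl pH 7.4 plus ovalbumin, ATP-MgCl2, DTT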
GSTO1 inh – counter-screen for RBBP9 inhibitors: inhibitors of human GSTO1 | AID 1974 | P78417 | recombinant GSTO1, activity-based probe fluorescence polarization | 300,000 compounds, 1.1% hits | inhibition, % at 5.96 µM;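 active = inhibition above the campaign mean inhibition plus 3 SD, cut at about 35% in these data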
TDP2 inh – blocks human TDP2 phosphodiesterase activity. O95551. recombinant TDP2, T5PNP hydrolysis, p-nitrophenol absorbance 415 nm. inhibition, % at 12.8 µM. 370,000 compounds, 0.34% hits;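 active = inhibition above the mean of all tested compounds plus 3 SD, set per campaign, cut at about 25% in these data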
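System: recombinant human TDP2 / Amount: 120 nM TDP2 per well / Also added: 5 mM T5PNP chromogenic substrate / Doses: 12.8 µM single point, 1% DMSO / Incubation: 2 h at 37 °C / Detection: p-Nitrophenol epi absorbance / Evaluation: % inhibition relative to enzyme-containing and enzyme-free wells / Repeats: singlicate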
PAD4 FP inh – blocks human protein arginine deiminase 4. recombinant PAD4, RCA probe fluorescence polarization. inhibition, % at 6.36 µM. Q9UM07. 330,000 compounds, 0.41% hits;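 active = percent inhibition above a cutoff equal to the mean of all tested compounds plus 3 SD, cut at about 15% in these data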
CTSL1 counter – cathepsin L1 inhibition, PFM18AAP counter-screen; inhibition, % at 5.96 µM; recombinant F. hepatica cathepsin L1, Z-Leu-Arg-MCA fluorescence; 300,000 compounds, 0.49% hits;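 active = inhibition above the mean of all tested compounds plus 3 SD, set per screening campaign, cut at about 17% in these data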
GSTO1 confirm – GSTO1 (human) inhibition, confirmation; shares compounds with GSTO1 inh; recombinant GSTO1, probe fluorescence polarization; inhibition, % at 5.96 µM; 2,400 compounds, 54% hits;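 active = inhibition above the primary screen's cutoff, its mean inhibition plus 3 SD, cut at about 35% in these data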;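 note: loss of polarization as inhibitors block binding of rhodamine sulfonate ester activity probe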
GSTO1 recomb ABPP – inhibitors of recombinant human GSTO1 | AID 463110 | inhibition, % at 1 µM | gel ABPP SE-Rh probe fluorescence | shares compounds with GSTO1 inh | 130 compounds, 30% hits;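 active = inhibition of the enzyme GSTO1 above about 75%, limit read from the data; inactive = inhibition below that limit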
Numbers stand for hits; - = inactive; . = no result shown.

SMILES	HKDC1 inhibitor	UCH37 DUB inh	GSTO1 inh	TDP2 inh	PAD4 FP inh	CTSL1 counter	GSTO1 confirm	others
O=C(ON=C1CCCc2ccccc21)c1cccc(Cl)c1	.	-	.	.	.	.	.
Nc1cc(=O)[nH]c(SCC(=O)Nc2cccc([N+](=O)[O-])c2)n1	-	-	-	-	-	-	.
CCc1ccc(-c2nc(CCl)cs2)cc1	-	-	92.3	-	-	-	97.9	GSTO1 recomb ABPP=81.0
COc1ccc(OC)c(S(=O)(=O)N2CCC(C(=O)Nc3cc(C)ccc3C)CC2)c1	-	-	-	-	-	-	.
CC(=NNC(=O)c1nnn(-c2nonc2N)c1CN1CCOCC1)c1ccc(CC(C)C)cc1	.	-	.	.	.	.	.
C1=CC2=NC34CCCCC3CC3=C(CCCC3)N4C2=CC1=NC1CCCCC1 (centres undefined)	-	-	76	.	-	-	-
N#Cc1c(N2CCCC(O)C2)nc(N)c2c(N)nc3c(c12)CC(=O)N3C12CC3CC(CC(C3)C1)C2 (centres undefined)	-	-	79	-	-	25	88
Cn1nc(C(=O)NCC2CCCO2)c2ccccc2c1=O (centres undefined)	-	-	74.6	-	-	-	-
COC(=O)/C=C1\S/C(=N/N=Cc2ccc(Cl)cc2)NC1=O	.	-	.	.	.	.	.
Cc1n[nH]c(=S)n1/N=C/c1c(O)ccc2ccccc12	-	.	59	-	-	-	-
C(=Nn1cnnc1)c1ccc(-c2ccccc2)cc1	.	-	.	.	.	.	.
O=C(NN=C1CCCC1)c1ccc(Cl)cc1	-	-	-	-	-	-	.
COc1cc(C=NOCC(=O)NC23CC4CC(CC(C4)C2)C3)ccc1OCc1ccccc1	.	-	.	.	.	.	.
CC(C)C(NC(=O)c1ccccc1)C(=O)NN=Cc1ccco1 (centres undefined)	.	-	.	.	.	.	.
Cc1cc(C)c([N+](=O)[O-])cc1-c1ccc(C=NNC(=O)c2nonc2N)o1	.	-	.	.	.	.	.
CCN(CC)c1ccc(N=C2C(=O)Nc3ccccc32)cc1	-	.	85	-	-	-	-
O=C(CCc1ccc(O)c(O)c1)N/N=C/c1ccc2c(c1)OCO2	-	.	44	-	-	-	-
CN(C)c1ccc(C=NN(CCC#N)C2=NS(=O)(=O)c3ccccc32)cc1	.	-	.	.	.	.	.
O=C1CCC/C(=N/Nc2ccc(Cl)cc2)C1	-	.	40	-	-	-	-
CCC1C(=O)N=C(SCC(=O)Nc2cccc3ccccc23)NC1=O (centres undefined)	-	-	-	-	-	-	.
COc1cc(N)c(C(=O)c2nccc3cc(OC)c(OC)cc23)cc1OC	-	-	-	-	-	-	.
Nc1cc(-c2ccncc2)c[nH]c1=O	-	-	42	-	-	-	-
Nc1nonc1-n1nnc(C(=O)NN=CC2CC=CCC2)c1CSc1ccccc1 (centres undefined)	.	-	.	.	.	.	.
CC[C@H](C)/C=C/C1=CC2=C(Cl)C(=O)[C@@]3(C)OC(=O)C(C(=O)[C@H](C)[C@@H](C)O)=C3C2=CO1	-	-	46.6	.	-	-	-
Cc1ccccc1Nc1cc2ccccc2c(=O)[nH]1	-	-	73.6	.	58.7	82.6	44.6
COC(=O)C1Cc2c([nH]c3ccccc23)C2(CCN(Cc3ccccc3)CC2)N1 (centres undefined)	-	-	62	-	-	-	-
COc1cccc(-c2nc(CCl)cs2)c1	-	-	83.2	-	-	-	94.6	GSTO1 recomb ABPP=-
CCOC(=O)c1c(CN(C)C)n(C)c2c(O)c(N=NC(N)=O)c3ccc(Br)cc3c12	-	52.2	49.3	-	-	20.4	-
CCOc1cc(C=NNC(N)=S)cc(Br)c1OCc1ccccc1C	.	-	.	.	.	.	.

Screening results from PubChem BioAssay.
